Source: PubChem BioAssay (Broad Institute)
E-sel inducer: E-selectin induction in HUVECs, primary screen, imaging, HUVEC, immunofluorescence imaging, single point; P16581; normalized: neutral wells 0, TNF-alpha wells 100; activation, % at 7.58 µM; 0.37% of 260,000 active;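 active = mean E-selectin-positive cell signal at least 10% of the positive control, reached in at least 60% of replicates, without over 20% cell loss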
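System: HUVEC, human umbilical vein endothelial cells; quantity: 3,000 cells/well; buffer or medium: EGM-2 medium, gelatin-coated wells; dosing: single-point compound dose; detection: immunofluorescence imaging; evaluation: % PE-positive cells; benchmarks: TNF-alpha, DMSO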
CFTR F508del cor: F508del CFTR correction, initial screen, CFBE line, single point; activity (quench increase), % at 7.58 µM; 0.36% of 350,000 active; CFBE cells, YFP halide quenching; stimulated with forskolin plus potentiator P3; % fluorescence drop versus neutral controls;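 active = mean added fluorescence quench of at least 8% versus neutral control, with both replicates also reaching 8%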;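 note: cells transiently co-express mutant CFTR-F508del with the halide-sensitive YFP; corrector assay measuring rescue of mutant channel to the surface after 24 h compound exposure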
miR-122 sensor: miR-122 Renilla sensor signal increase in Huh7, primary screen, miR-122 inhibitor project, cell-based, single point, plate reader | Huh7 miR-122 Renilla luciferase sensor, 48 h; neutral wells = 0, positive control = 100 | activation (reporter increase), % at 12.5 µM | 0.3% of 340,000 active | AID 602342, 2012;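 active = mean replicate activation score at least 90 and every replicate individually at or above 90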;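 note: higher luciferase means less miR-122 activity so hits act as miR-122 inhibitors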
DENV2 CPE rescue: inhibitors of DENV2 cytopathic effect, primary screen, cell-based, plate reader, single concentration. DENV2-infected cells, cytopathic effect rescue. CPE inhibition, % at 9.99 µM. 1.7% of 350,000 active; in the data active = CPE inhibition above about 20%, passing the limit was not always enough; tested in BHK-21 cells;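 note: 0% = median of neutral control wells and 100% = median of positive control wells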
ERAP1 HTS inh: human ERAP1 aminopeptidase inhibitors, primary screen, biochemical, single point, plate reader; 0.15% of 340,000 active; Endoplasmic reticulum aminopeptidase 1 (Homo sapiens), Q9NZ08; recombinant ERAP1, Leu-AMC fluorescence, 60 min; inhibition, % at 10.7 µM; AID 652197, 2013;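 active = mean replicate inhibition of at least 30%, or all replicates individually reaching that 30% level; inactive = mean below 30% and not every replicate reaching it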;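 note: 0% = neutral control wells and 100% = L-leucinethiol positive control wells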
INS-1E GSIS act: GLuc luminescence reporter in INS-1E cells, primary screen for activators of glucose-dependent secretion of insulin; activation, % at 16.6 µM; INS-1E GLuc reporter insulin secretion, 2-3 h; 0.61% of 370,000 active;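 active = lowest replicate activation of at least 40%, so every replicate reaches that level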;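 note: 0% = median of neutral control wells and 100% = median of IBMX positive control wells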
Starred values were filed as active, the others as inactive; [ ] = dose if it differs, or a comment. This is a sample that favours compounds with a hit; in the whole collection about 2.6% have one here.

How did COc1cc(/C=C2/SC(=S)N(CC(=O)O)C2=O)ccc1OC(=O)c1ccco1 do in these assays?
E-sel inducer: 11; CFTR F508del cor: 2; miR-122 sensor: -5; DENV2 CPE rescue: 0; ERAP1 HTS inh: 56*; INS-1E GSIS act: -16

How did COc1ccc(S(=O)(=O)NCC(=O)NCc2cc(=O)n(C)c(=O)n2C)cc1 do in these assays?
CFTR F508del cor: -2; DENV2 CPE rescue: 57*; ERAP1 HTS inh: -4; INS-1E GSIS act: 16

How did CC1=C/C(=C\C=C(C#N)C#N)N(C)c2ccccc21 do in these assays?
CFTR F508del cor: 10*; miR-122 sensor: 4; DENV2 CPE rescue: 0; ERAP1 HTS inh: -2; INS-1E GSIS act: -3

What do the screens show for `C[C@H]1CN([C@@H](C)CO)C(=O)Cc2cc(NC(=O)Nc3cccc4ccccc34)ccc2O[C@H]1CN(C)Cc1ccc(C(=O)O)cc1`?
E-sel inducer: 0; CFTR F508del cor: 0; miR-122 sensor: -5[16.7 µM]; DENV2 CPE rescue: 5; ERAP1 HTS inh: -14; INS-1E GSIS act: -9

What do the screens show for `CC(NC(=O)c1cccc(S(=O)(=O)N2CCN(Cc3ccccc3)CC2)c1)c1ccc(Br)cc1` (stereo unspecified)?
E-sel inducer: 0; CFTR F508del cor: -2; DENV2 CPE rescue: 25*; ERAP1 HTS inh: 2; INS-1E GSIS act: -20

What do the screens show for `CC(C)NC(=O)Nc1ccc2c(c1)CC(=O)N(C)C[C@H](C)[C@@H](CN(C)C(=O)OC(C)(C)C)O2`?
INS-1E GSIS act: -7

How did CCN(CC)CCN1C(=O)C(O)=C(C(C)=O)C1c1ccccc1[N+](=O)[O-] (stereo unspecified) do in these assays?
E-sel inducer: 1; CFTR F508del cor: -2; miR-122 sensor: 2; DENV2 CPE rescue: -5; ERAP1 HTS inh: 1

How did Cc1cc(C)cc(C(=O)NC(=S)Nc2ccc(-c3cc4ccccc4oc3=O)cc2)c1 do in these assays?
miR-122 sensor: -6; INS-1E GSIS act: 42*

How did COc1ccccc1NC(=O)N1CCCCN2[C@H](C1)[C@@H](c1ccc(-c3cccc(C)c3)cc1)[C@@H]2CO do in these assays?
E-sel inducer: -1; CFTR F508del cor: -6; miR-122 sensor: -26[16.7 µM]; DENV2 CPE rescue: -8; ERAP1 HTS inh: 4; INS-1E GSIS act: -8

What do the screens show for `CCCC(=O)Nc1ccc2c(c1)C(=O)N(C)[C@H]1CC[C@@H](CC(=O)NCCCN(C)C)O[C@H]1CO2`?
E-sel inducer: 0; CFTR F508del cor: -1; miR-122 sensor: -3[16.7 µM]; DENV2 CPE rescue: -1; ERAP1 HTS inh: 0; INS-1E GSIS act: 0

Results for COc1ccc(CN(C)C[C@H]2OCCCC[C@H](C)Oc3ccc(NC(=O)CCC(F)(F)F)cc3C(=O)N([C@H](C)CO)C[C@@H]2C)cc1 ?
E-sel inducer: 0; CFTR F508del cor: 1; miR-122 sensor: 15[16.7 µM]; DENV2 CPE rescue: 29*; ERAP1 HTS inh: 2; INS-1E GSIS act: -2

How did CCOC(=O)Cc1csc(NC(=O)c2ccc(OC)c(OC)c2)n1 do in these assays?
miR-122 sensor: -6; INS-1E GSIS act: 55*

How did C[C@@H]1CN([C@@H](C)CO)C(=O)c2cc(N(C)C)ccc2O[C@@H]1CN(C)S(=O)(=O)c1cn(C)cn1 do in these assays?
E-sel inducer: -10; CFTR F508del cor: 1; miR-122 sensor: -4[16.7 µM]; DENV2 CPE rescue: 4; ERAP1 HTS inh: -1; INS-1E GSIS act: 14

How did Cc1cccc2c(N=NC(=O)c3ccc(NS(=O)(=O)c4cccs4)cc3)c(O)[nH]c12 do in these assays?
E-sel inducer: 4; CFTR F508del cor: 1; miR-122 sensor: -10; DENV2 CPE rescue: inconclusive; ERAP1 HTS inh: 0; INS-1E GSIS act: 4

How did CCOc1ccc(-n2c(C)c(C(C)=O)c3cc(OCC(N)=O)ccc32)cc1 do in these assays?
E-sel inducer: 0; DENV2 CPE rescue: 32*; ERAP1 HTS inh: 3; INS-1E GSIS act: -3
